1 molecule from ChEMBL document CHEMBL5316288, “Synthetic Strategies for Improving Solubility: Optimization of Novel Pyrazolo[1,5-a]pyrimidine CFTR Activator That Ameliorates Dry Eye Disease” (J Med Chem, 2023) can be followed below.

≈ marks a conversion by molar mass, not a printed value.

A short description of data set [1]: Cmax in New Zealand White Rabbit conjunctiva at 0.1 mg per eye, TOP and measured upto 72 hrs by LC-MS/MS analysis. It counts as ADME, tissue-based, Oryctolagus cuniculus. On the set-up: dose 0.1 mg, time < 72 hrs, route top. As to conditions: topical or ocular. An outline of the steps:
(§1)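 Male New Zealand White rabbits each received a single topical eye drop of 0.1 mg/eye, formulated in 5% polyoxyl 35 castor oil in sodium phosphate buffer. Plasma, tear, cornea, conjunctiva and retina were sampled from one eye at 0.5, 1, 4, 8, 12, 24, 48 and 72 h. Levels were measured by LC-MS/MS in tear and tissue homogenates. Parameters came from non-compartmental analysis of composite means, n = 3.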

Data set [2] in a line: AUClast in New Zealand White Rabbit conjunctiva at 0.1 mg per eye, TOP and measured upto 72 hrs by LC-MS/MS analysis. The format is ADME, tissue-based, Oryctolagus cuniculus. Also noted: time < 72 hrs, dose 0.1 mg, route top. As to conditions: topical or ocular. An outline of the steps: as §1
Data set [3] in a line: Tlast in New Zealand White Rabbit eye tear at 0.1 mg per eye, TOP and measured upto 72 hrs by LC-MS/MS analysis. It counts as ADME, tissue-based, Oryctolagus cuniculus, Secretion of lacrimal gland. Conditions: in vivo, topical_or_ocular. An outline of the steps:
as §1

Data set [4] is described as follows: AUC (0 to infinity) in New Zealand White Rabbit eye tear at 0.1 mg per eye, TOP and measured upto 72 hrs by LC-MS/MS analysis. Also noted: time < 72 hrs, dose 0.1 mg, route top. It counts as ADME, tissue-based, Oryctolagus cuniculus, Secretion of lacrimal gland. Conditions: in vivo, topical_or_ocular. In a few lines:
as §1

Data set [5] can be described thus: Tmax in New Zealand White Rabbit conjunctiva at 0.1 mg per eye, TOP and measured upto 72 hrs by LC-MS/MS analysis. The format is ADME, tissue-based, Oryctolagus cuniculus. Conditions: in vivo, topical_or_ocular. An outline of the steps: as §1
Data set [6] can be described thus: AUClast in New Zealand White Rabbit cornea at 0.1 mg per eye, TOP and measured upto 72 hrs by LC-MS/MS analysis. The format is ADME, tissue-based, Oryctolagus cuniculus. On the set-up: dose 0.1 mg, time < 72 hrs, route top. Conditions: topical or ocular. In a few lines:
as §1

Data set [7] can be described thus: Half life in New Zealand White Rabbit cornea at 0.1 mg per eye, TOP and measured upto 72 hrs by LC-MS/MS analysis. The format is ADME, tissue-based, Oryctolagus cuniculus. As to conditions: in vivo, topical_or_ocular. In a few lines:
as §1

Data set [8] in a line: AUClast in New Zealand White Rabbit eye tear at 0.1 mg per eye, TOP and measured upto 72 hrs by LC-MS/MS analysis. On the set-up: dose 0.1 mg, time < 72 hrs, route top. The format is ADME, tissue-based, Oryctolagus cuniculus, Secretion of lacrimal gland. Conditions: in vivo, topical_or_ocular. In a few lines:
as §1

Data set [9] can be described thus: Cmax in New Zealand White Rabbit cornea at 0.1 mg per eye, TOP and measured upto 72 hrs by LC-MS/MS analysis. The format is ADME, tissue-based, Oryctolagus cuniculus. Also noted: dose 0.1 mg, time < 72 hrs, route top. Conditions: topical or ocular. An outline of the steps:
as §1

The nature of data set [10]: Cytotoxicity against human Conjunctival epithelial cells assessed as reduction in cell viability at 30 uM incubated for 48 hrs with medium changed every 12 hrs by MTS assay. The format is toxicity, cell-based. An outline of the steps:
(§2)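 Immortalized human corneal or conjunctival epithelial cells were plated and, after 24 h, exposed to 30 μM compound for 48 h. DMSO served as control and 0.01% Triton X-100 as the lysis control. Medium and compound were renewed every 12 h. Viability was read by MTS, 1 h incubation, absorbance at 490 nm; n = 3.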

Data set [11] is described as follows: AUC (0 to infinity) in New Zealand White Rabbit cornea at 0.1 mg per eye, TOP and measured upto 72 hrs by LC-MS/MS analysis. The format is ADME, tissue-based, Oryctolagus cuniculus. Also noted: time < 72 hrs, dose 0.1 mg, route top. As to conditions: topical or ocular. An outline of the steps:
as §1

A short description of data set [12]: Solubility of compound in PBS at 7.5 at 0.5 mg/ml incubated for 90 mins by LC-MS/MS analysis. It counts as physicochemical. Conditions: PBS, pH 7.5. An outline of the steps:
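Thermodynamic solubility: compound at 0.5 mg/mL in isotonic phosphate-buffered saline, pH 7.5, vortexed for 90 min. The solution was then filtered sequentially through 0.45, 1.2 and 5.0 μm filters. Concentration was measured by LC-MS/MS against a ≥6-point internal-standard calibration curve (weighted 1/x linear or quadratic) and back-calculated.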

Data set [13] in a line: AUC (0 to 24 hrs) in New Zealand White Rabbit conjunctiva at 0.1 mg per eye, TOP and measured upto 72 hrs by LC-MS/MS analysis. The format is ADME, tissue-based, Oryctolagus cuniculus. Also noted: dose 0.1 mg, time < 72 hrs, route top. As to conditions: topical or ocular. In a few lines:
as §1

Data set [14] in a line: AUC (0 to 24 hrs) in New Zealand White Rabbit cornea at 0.1 mg per eye, TOP and measured upto 72 hrs by LC-MS/MS analysis. It counts as ADME, tissue-based, Oryctolagus cuniculus. Also noted: dose 0.1 mg, time < 72 hrs, route top. As to conditions: topical or ocular. An outline of the steps: as §1
The nature of data set [15]: AUC (0 to 24 hrs) in New Zealand White Rabbit eye tear at 0.1 mg per eye, TOP and measured upto 72 hrs by LC-MS/MS analysis. Conditions: in vivo, topical_or_ocular. Also noted: dose 0.1 mg, time < 72 hrs, route top. The format is ADME, tissue-based, Oryctolagus cuniculus, Secretion of lacrimal gland. An outline of the steps:
as §1

A short description of data set [16]: Tlast in New Zealand White Rabbit cornea at 0.1 mg per eye, TOP and measured upto 72 hrs by LC-MS/MS analysis. The format is ADME, tissue-based, Oryctolagus cuniculus. Conditions: in vivo, topical_or_ocular. An outline of the steps: as §1
Data set [17] in a line: Half life in New Zealand White Rabbit eye tear at 0.1 mg per eye, TOP and measured upto 72 hrs by LC-MS/MS analysis. The format is ADME, tissue-based, Oryctolagus cuniculus, Secretion of lacrimal gland. As to conditions: in vivo, topical_or_ocular. In a few lines: as §1
A short description of data set [18]: Tlast in New Zealand White Rabbit conjunctiva at 0.1 mg per eye, TOP and measured upto 72 hrs by LC-MS/MS analysis. It counts as ADME, tissue-based, Oryctolagus cuniculus. Conditions: in vivo, topical_or_ocular. An outline of the steps: as §1
Data set [19] in a line: Tmax in New Zealand White Rabbit cornea at 0.1 mg per eye, TOP and measured upto 72 hrs by LC-MS/MS analysis. It counts as ADME, tissue-based, Oryctolagus cuniculus. Conditions: in vivo, topical_or_ocular. An outline of the steps:
as §1

A short description of data set [20]: Cmax in New Zealand White Rabbit eye tear at 0.1 mg per eye, TOP and measured upto 72 hrs by LC-MS/MS analysis. On the set-up: time < 72 hrs, dose 0.1 mg, route top. The format is ADME, tissue-based, Oryctolagus cuniculus, Secretion of lacrimal gland. Conditions: in vivo, topical_or_ocular. In a few lines:
as §1

A short description of data set [21]: Cytotoxicity against human Corneal epithelial cells assessed as reduction in cell viability at 30 uM incubated for 48 hrs with medium changed every 12 hrs by MTS assay. It counts as toxicity, cell-based. In a few lines:
as §2

Data set [22] in a line: Half life in New Zealand White Rabbit conjunctiva at 0.1 mg per eye, TOP and measured upto 72 hrs by LC-MS/MS analysis. The format is ADME, tissue-based, Oryctolagus cuniculus. As to conditions: in vivo, topical_or_ocular. An outline of the steps:
as §1

The nature of data set [23]: AUC (0 to infinity) in New Zealand White Rabbit conjunctiva at 0.1 mg per eye, TOP and measured upto 72 hrs by LC-MS/MS analysis. The format is ADME, tissue-based, Oryctolagus cuniculus. Also noted: time < 72 hrs, dose 0.1 mg, route top. Conditions: topical or ocular. An outline of the steps: as §1

Take `COc1ccc(-c2ccnc3cc(C(=O)N4CCN(C(=O)c5ccccc5)[C@@H](C)C4)nn23)cc1OC`: the Cmax in data set [1] stood at 793 ng/mL; in data set [9], 7840 ng/mL; in [20], 749 ng/mL. The AUC(0-t) at 72 h in data set [2] was 9820 ng·h/mL; in data set [6] it was 28300 ng·h/mL; in data set [13], 4730 ng·h/mL; in [14], 19400 ng·h/mL. In addition, the Tlast in data set [3], in data set [16] and in data set [18] was 72 h each time. Further, the AUC came out at 18750 ng·h/mL in data set [4] and 7952 ng·h/mL in [15]. Also, the Tmax in [5] and in data set [19] was 0.5 h throughout. Further, the t1/2 in data set [7] amounted to 23.1 h; in data set [17] it was 29.8 h; in [22], 40.6 h. Moreover, the AUClast in data set [8] was 16573 ng·h/mL. Besides, the Activity result in [10] and in [21] was “Non-Toxic” each time. The area under the curve AUC(0-inf) in data set [11] was 35800 ng·h/mL; in data set [23] it was 13700 ng·h/mL. In data set [12], the thermodynamic solubility at 1.5 h came out at 134 µM (≈ 65.3 µg/mL).
